# Measured values: ChEMBL document CHEMBL1687742, “Candida albicans and Staphylococcus aureus form polymicrobial biofilms: effects on antimicrobial resistance” (2009)
# The source made the active and inactive calls. No cut-off for these calls is given here.
# How the values were obtained:
# Candida albicans [1] = assay: Antifungal activity against Candida albicans SC5314 monomicrobial biofilms assessed as fungal viability after 24 hrs by CFU assay in presence of 50% bovine serum; type: functional, organism-based
# Outline: (§1)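 Biofilms were formed in 96-well tissue culture-treated plates in 50% BS with C. albicans (10⁶ CFU/ml) and/or S. aureus (10⁷ CFU/ml) for 24 h at 37°C. They were washed three times in PBS. Vancomycin, Amp B or both were added from DMSO stocks diluted in 50% BS, and biofilms were incubated a further 24 h. Cells were sonicated, tenfold-diluted and counted as CFU on selective agar. Duplicates; averages of two experiments.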
# Candida albicans [2] = assay: Antifungal activity against Candida albicans SC5314 planktonic monomicrobial biofilms assessed as […] viability after 24 hrs in presence 50% bovine serum by CFU assay; type: functional, organism-based
# Outline: (§2)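 C. albicans SC5314 at 10⁶ CFU/ml, alone or with S. aureus (10⁷ CFU/ml) for the mixed biofilm, was seeded in 50% bovine serum in tissue-culture-treated 96-well plates, 37°C, 24 h. Biofilms were PBS-washed thrice and exposed to serial antifungal concentrations diluted in 50% BS from DMSO stocks for 24 h. CFU were counted on ampicillin/erythromycin SDA after sonication. Duplicates, two experiments averaged.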
# Candida albicans [3] = assay: Antifungal activity against Candida albicans SC5314 planktonic polymicrobial biofilms grown in presence of Staphylococcus aureus ATCC 29523 assessed as […] viability after 24 hrs in presence 50% bovine serum by CFU assay; type: functional, organism-based; outline: as §2
# Staphylococcus aureus [4] = assay: Antibacterial activity against 10^7 CFU/ml Staphylococcus aureus ATCC 29523 polymicrobial biofilms grown in presence of Candida albicans SC5314 assessed as bacterial viability after 24 hrs in presence of amphotericin B by CFU assay in presence of 50% bovine serum; type: functional, organism-based; outline: as §1
# Staphylococcus aureus [5] = assay: Antibacterial activity against 10^7 CFU/ml Staphylococcus aureus ATCC 29523 polymicrobial biofilms grown in presence of 10^6 CFU/mL Candida albicans SC5314 assessed as bacterial viability at 800 ug/mL after 24 hrs by Transwell assay; type: functional, organism-based
# Outline: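 S. aureus (10⁷ CFU/ml) went in the bottom well and C. albicans (10⁶ CFU/ml) on a 0.4-μm PET Transwell insert, 24 h at 37°C. After PBS washing, vancomycin 800 μg/ml (diluted in 50% BS) went to the bottom well and Amp B to the insert, for 24 h at 37°C. CFU were counted in both compartments, with no-insert controls. Duplicates; averages of two experiments.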
# Staphylococcus aureus [6] = assay: Antibacterial activity against 10^7 CFU/ml Staphylococcus aureus ATCC 29523 polymicrobial biofilms grown in presence of Candida albicans SC5314 assessed as log reduction in bacterial viability at 800 ug/mL after 24 hrs in presence of amphotericin B by CFU assay in presence of 50% bovine serum; type: functional; outline: as §1
# Staphylococcus aureus [7] = assay: Antibacterial activity against Staphylococcus aureus ATCC 29523 […] polymicrobial biofilms grown in presence of Candida albicans SC5314 assessed as bacterial viability after 24 hrs in presence 50% bovine serum by CFU assay; type: functional, organism-based
# Staphylococcus aureus [8] = assay: Antibacterial activity against 10^7 CFU/ml Staphylococcus aureus ATCC 29523 polymicrobial biofilms grown in presence of Candida albicans SC5314 assessed as bacterial viability at 1600 ug/mL after 24 hrs in presence 50% bovine serum by CFU assay; type: functional, organism-based; outline: as §1
# Staphylococcus aureus [9] = assay: Antibacterial activity against 10^7 CFU/ml Staphylococcus aureus ATCC 29523 monomicrobial biofilms assessed as log reduction in bacterial viability at 800 ug/mL after 24 hrs in presence of amphotericin B by CFU assay in presence of 50% bovine serum; type: functional; outline: as §1
# Staphylococcus aureus [10] = assay: Antibacterial activity against 10^7 CFU/ml Staphylococcus aureus ATCC 29523 monomicrobial biofilms assessed as bacterial viability after 24 hrs by CFU assay in presence of 50% heat inactivated bovine serum; type: functional, organism-based
# Staphylococcus aureus [11] = assay: Antibacterial activity against 10^7 CFU/ml Staphylococcus aureus ATCC 29523 polymicrobial biofilms grown in presence of Candida albicans biofilm matrix assessed as reduction in bacterial viability at 1.582 to 1600 ug/mL after 24 hrs in presence 50% bovine serum by CFU assay; type: functional, organism-based
# Outline: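 Matrix came from 24-h C. albicans biofilms in 50% BS. It was scraped, sonicated, centrifuged three times at 12,000 × g and treated with Amp B 20 μg/ml. S. aureus (10⁷ CFU/ml) plus matrix in 50% BS was grown in 96-well plates for 24 h at 37°C, washed, then exposed to vancomycin for 24 h. Washed cells were counted as CFU. Duplicates; two independent experiments.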
# Staphylococcus aureus [12] = assay: Antibacterial activity against 10^7 CFU/ml Staphylococcus aureus ATCC 29523 monomicrobial biofilms assessed as bacterial viability after 24 hrs by CFU assay in presence of 50% bovine serum; type: functional, organism-based; outline: as §1
# Candida albicans [13] = assay: Antifungal activity against Candida albicans SC5314 polymicrobial biofilms grown in presence of sStaphylococcus aureus ATCC 29523 assessed as fungal viability after 24 hrs by CFU assay in presence of 50% bovine serum; type: functional, organism-based; outline: as §1
Structure (SMILES),growth inhibition (GI) (Candida albicans [1]),growth inhibition (GI) (Candida albicans [2]),growth inhibition (GI) (Candida albicans [3]),growth inhibition (GI) (Staphylococcus aureus [4]),growth inhibition (GI) (Staphylococcus aureus [5]),FC (Staphylococcus aureus [6]),growth inhibition (GI) (Staphylococcus aureus [7]),growth inhibition (GI) (Staphylococcus aureus [8]),FC (Staphylococcus aureus [9]),growth inhibition (GI) (Staphylococcus aureus [10]),growth inhibition (GI) (Staphylococcus aureus [11]),growth inhibition (GI) (Staphylococcus aureus [12]),growth inhibition (GI) (Candida albicans [13])
C[C@@H]1[C@H](O)[C@@H](C)/C=C/C=C/C=C/C=C/C=C/C=C/C=C/[C@H](O[C@@H]2O[C@H](C)[C@@H](O)[C@H](N)[C@@H]2O)C[C@@H]2O[C@](O)(C[C@@H](O)C[C@@H](O)[C@H](O)CC[C@@H](O)C[C@@H](O)CC(=O)O[C@H]1C)C[C@H](O)[C@H]2C(=O)O,inactive,Active,Active,–,–,–,–,–,–,–,–,–,–
CN[C@H](CC(C)C)C(=O)N[C@H]1C(=O)N[C@@H](CC(N)=O)C(=O)N[C@H]2C(=O)N[C@H]3C(=O)N[C@H](C(=O)N[C@H](C(=O)O)c4cc(O)cc(O)c4-c4cc3ccc4O)[C@H](O)c3ccc(c(Cl)c3)Oc3cc2cc(c3O[C@@H]2O[C@H](CO)[C@@H](O)[C@H](O)[C@H]2O[C@H]2C[C@](C)(N)[C@H](O)[C@H](C)O2)Oc2ccc(cc2Cl)[C@H]1O [VANCOMYCIN],inactive,–,–,Active,Active,2,Active,inactive,2,inactive,inactive,Dose-dependent effect,inactive
